{
  "source": "ChEMBL document CHEMBL1134307",
  "about": "“trans-4-[4-(Methoxyphenyl)cyclohexyl]-1-arylpiperazines: a new class of potent and selective 5-HT(1A) receptor ligands as conformationally constrained analogues of 4-[3-(5-methoxy-1,2,3,4-tetrahydronaphthalen-1-yl)propyl]-1-arylpiperazines” (J Med Chem, 2001)",
  "key": {"[1]": {"biological_target": "T1, 5-hydroxytryptamine receptor 1A (Homo sapiens, UniProt P08908)", "T1 sequence (P08908 whole entry)": "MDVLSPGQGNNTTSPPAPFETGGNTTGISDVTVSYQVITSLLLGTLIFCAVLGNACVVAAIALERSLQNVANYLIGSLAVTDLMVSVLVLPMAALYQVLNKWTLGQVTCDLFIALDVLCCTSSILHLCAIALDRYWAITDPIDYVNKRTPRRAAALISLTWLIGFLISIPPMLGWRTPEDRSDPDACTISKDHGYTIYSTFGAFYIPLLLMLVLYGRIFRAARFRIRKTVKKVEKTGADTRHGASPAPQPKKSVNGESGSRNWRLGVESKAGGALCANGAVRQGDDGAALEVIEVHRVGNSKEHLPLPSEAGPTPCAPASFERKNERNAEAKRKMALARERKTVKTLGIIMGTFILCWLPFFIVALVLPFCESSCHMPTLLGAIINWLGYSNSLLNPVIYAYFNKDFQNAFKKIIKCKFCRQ", "assay": "Binding affinity on human cloned 5-hydroxytryptamine 1A receptor transfected in human cell lines(He La)", "outline": "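HeLa cells stably expressing human 5-HT1A (genomic clone G-21), grown in DMEM with 10% FCS. […] Nonspecific binding with 10 µM 5-HT. Filtration through PEI-pretreated filters.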"}, "[2]": {"biological_target": "T2, Alpha-1B adrenergic receptor (Homo sapiens, UniProt P35368)", "T2 sequence (P35368 whole entry)": "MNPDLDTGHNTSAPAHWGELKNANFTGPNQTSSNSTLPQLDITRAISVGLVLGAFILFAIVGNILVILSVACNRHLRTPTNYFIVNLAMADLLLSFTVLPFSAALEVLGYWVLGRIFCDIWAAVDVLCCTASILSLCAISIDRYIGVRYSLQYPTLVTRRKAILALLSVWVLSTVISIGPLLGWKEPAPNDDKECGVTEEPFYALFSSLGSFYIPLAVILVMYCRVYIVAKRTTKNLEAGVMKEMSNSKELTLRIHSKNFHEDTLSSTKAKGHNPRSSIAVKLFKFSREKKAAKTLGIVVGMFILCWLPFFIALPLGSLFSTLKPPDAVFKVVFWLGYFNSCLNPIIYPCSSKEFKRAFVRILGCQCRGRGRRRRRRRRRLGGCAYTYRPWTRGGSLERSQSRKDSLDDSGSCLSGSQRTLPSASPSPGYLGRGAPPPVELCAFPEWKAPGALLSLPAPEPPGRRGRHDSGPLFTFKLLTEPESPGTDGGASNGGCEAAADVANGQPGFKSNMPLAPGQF", "assay": "Binding affinity was determined on human cloned alpha-1B adrenergic receptor", "outline": "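Membranes from CHO cells stably expressing each human α1-adrenoceptor subtype, incubated in 50 mM Tris pH 7.4 with 0.2 nM [3H]prazosin and competing drugs (1 pM–10 µM), 30 min at 25 °C. Nonspecific binding with 10 µM phentolamine. Stopped with ice-cold Tris and filtration through 0.2% PEI-pretreated filters.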"}, "[3]": {"biological_target": "T3, 5-hydroxytryptamine receptor 1A (Rattus norvegicus, UniProt P19327)", "T3 sequence (P19327 whole entry)": "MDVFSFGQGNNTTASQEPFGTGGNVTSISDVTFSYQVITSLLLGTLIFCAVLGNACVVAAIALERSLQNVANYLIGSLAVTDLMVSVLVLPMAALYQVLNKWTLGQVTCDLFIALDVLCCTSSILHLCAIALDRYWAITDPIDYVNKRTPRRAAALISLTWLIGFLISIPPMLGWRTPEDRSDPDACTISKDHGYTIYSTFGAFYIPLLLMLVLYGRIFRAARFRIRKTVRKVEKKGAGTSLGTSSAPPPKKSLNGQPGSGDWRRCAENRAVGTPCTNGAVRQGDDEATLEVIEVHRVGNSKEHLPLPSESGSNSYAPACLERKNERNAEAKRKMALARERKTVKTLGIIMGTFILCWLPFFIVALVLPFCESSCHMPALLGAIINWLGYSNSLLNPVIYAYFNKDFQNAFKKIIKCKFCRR", "assay": "Binding was determined on 5-hydroxytryptamine 1A receptor in rat hippocampal membranes", "type": "cell membranes, Hippocampus", "outline": "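Hippocampus from male Wistar Hannover rats, homogenized in 50 mM Tris pH 7.6, washed, and preincubated 10 min at 37 °C. Ki given as mean ± SEM.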"}},
  "data": [
    {"smiles": "COc1cccc2c(CCCN3CCN(c4ccccn4)CC3)cccc12", "values": [
      {"measurement": "Ki", "setting": "[1]", "result": 3, "unit": "nM"},
      {"measurement": "Ki", "setting": "[2]", "result": 4.21, "unit": "nM"},
      {"measurement": "Ki", "setting": "[3]", "result": 0.38, "unit": "nM"}
    ]},
    {"smiles": "COc1cccc(C2CCC(N3CCN(c4ccccc4OC)CC3)CC2)c1", "note": "(stereo in doubt; trans)", "values": [
      {"measurement": "Ki", "setting": "[1]", "result": 0.21, "unit": "nM"},
      {"measurement": "Ki", "setting": "[2]", "result": 43.3, "unit": "nM"},
      {"measurement": "Ki", "setting": "[3]", "result": 0.02, "unit": "nM"}
    ]},
    {"smiles": "COc1cccc(C2CCC(NCCOc3ccccn3)CC2)c1", "note": "(stereo in doubt)", "values": [
      {"measurement": "Ki", "setting": "[1]", "result": 3.77, "unit": "nM"},
      {"measurement": "Ki", "setting": "[2]", "result": 332, "unit": "nM"},
      {"measurement": "Ki", "setting": "[3]", "result": 17, "unit": "nM"}
    ]},
    {"smiles": "COc1cccc(C2CCC(N3CCN(c4ccccn4)CC3)CC2)c1", "note": "(trans isomer)", "values": [
      {"measurement": "Ki", "setting": "[1]", "result": 0.2, "unit": "nM"},
      {"measurement": "Ki", "setting": "[2]", "result": 53.1, "unit": "nM"},
      {"measurement": "Ki", "setting": "[3]", "result": 0.028, "unit": "nM"}
    ]},
    {"smiles": "COc1cccc2c(CCCNCCOc3ccccn3)cccc12", "values": [
      {"measurement": "Ki", "setting": "[1]", "result": 0.86, "unit": "nM"},
      {"measurement": "Ki", "setting": "[2]", "result": 270, "unit": "nM"},
      {"measurement": "Ki", "setting": "[3]", "result": 0.19, "unit": "nM"}
    ]},
    {"smiles": "COc1cccc2c1CCCC2CCCN1CCN(c2ccccn2)CC1", "note": "(stereo not given)", "values": [
      {"measurement": "Ki", "setting": "[2]", "result": 7.88, "unit": "nM"},
      {"measurement": "Ki", "setting": "[3]", "result": 0.48, "unit": "nM"}
    ]},
    {"smiles": "COc1cccc2c1CCCC2CCCNCCOc1ccccn1", "note": "(stereo not given)", "values": [
      {"measurement": "Ki", "setting": "[1]", "result": 0.23, "unit": "nM"},
      {"measurement": "Ki", "setting": "[2]", "result": 26.4, "unit": "nM"},
      {"measurement": "Ki", "setting": "[3]", "result": 0.54, "unit": "nM"}
    ]}
  ]
}
